Bioassay records deposited in PubChem BioAssay by The Scripps Research Institute Molecular Screening Center.
A selection: hits, their analogues and other compounds. The true share with any hit is near 1.6%.
GALR2 blocker: blocks the human galanin receptor 2 | inhibition, % at 4 µM | GALR2-expressing cells, antagonist mode | 0.39% of 140,000 active; in the data active = inhibition above about 27%;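 also: cells stimulated with galanin 1-16 at roughly its EC80; 0% = agonist challenge control and 100% = basal control without agonist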
Target sequence (O43603 whole entry, looked up): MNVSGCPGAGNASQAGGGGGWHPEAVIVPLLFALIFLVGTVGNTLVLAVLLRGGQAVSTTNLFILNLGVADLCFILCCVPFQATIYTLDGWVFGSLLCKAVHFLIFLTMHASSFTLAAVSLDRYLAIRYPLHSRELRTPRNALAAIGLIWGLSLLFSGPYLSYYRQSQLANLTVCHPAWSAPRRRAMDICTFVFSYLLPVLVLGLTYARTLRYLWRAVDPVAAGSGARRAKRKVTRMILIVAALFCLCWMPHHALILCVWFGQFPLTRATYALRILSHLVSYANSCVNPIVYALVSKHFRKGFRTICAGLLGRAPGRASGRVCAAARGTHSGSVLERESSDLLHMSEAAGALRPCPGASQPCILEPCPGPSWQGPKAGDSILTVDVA
GALR2 agonist: activates the human galanin receptor 2. O43603. 0.48% of 140,000 active. AID 803. activation, % (concentration not given with the values). GALR2-expressing cells, agonist activation read-out; in the data active = activation above about 5%, passing the limit was not always enough;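 also: 0% = vehicle buffer wells and 100% = reference agonist at full effect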
S1P2 antag: S1P2 (human) receptor antagonism; O95136; cell-based S1P2 antagonist assay, inhibition at 5 uM; inhibition, % at 5 µM; 0.21% of 97,000 active; in the data active = inhibition above about 45%;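 also: CRE beta-lactamase reporter cells expressing human S1P2 stimulated with S1P; 0% = agonist at EC80 alone and 100% = agonist plus reference antagonist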
S1P2 ag: agonists of human S1P2 receptor. O95136. S1P2-expressing cell line, agonist reporter read-out. activation, % at 4.5 µM. 0.46% of 97,000 active; in the data active = activation above about 16%;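 also: 0% = vehicle low control and 100% = maximal reference agonist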
HIV Rev-RRE inh: HIV Rev-RRE protein-RNA interaction inhibition; P05866; Rev peptide-RRE RNA binding, FRET; inhibition, % at 8 µM; 0.79% of 97,000 active; AID 704;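 active = inhibition above the screen-wide mean plus 3 SD, cut at about 35% in these data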;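 also: 0% = median DMSO wells and 100% = median Neomycin B control wells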
Target sequence (P05866 whole entry, looked up): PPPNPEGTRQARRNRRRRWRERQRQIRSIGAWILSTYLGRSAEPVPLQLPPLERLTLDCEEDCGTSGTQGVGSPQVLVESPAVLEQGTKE
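Material: labelled RRE RNA duplex and labelled Rev peptide / Buffer or medium: HEPES pH 7.5 salt buffer with EDTA / Compound dosing: single point, 8 µM final nominal compound concentration / Benchmarks: DMSO low control, neomycin B high control / Timing: 5 min preincubation and 15 min binding, 25 °C / Technique: FRET fluorescence readout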
Numbers without * were called inactive; x = no result shown; [ ] = remark or other dose.

SMILES	GALR2 blocker	GALR2 agonist	S1P2 antag	S1P2 ag	HIV Rev-RRE inh
CCOc1cc(/C=C2\C(=O)N(c3nc(-c4ccc(Br)cc4)cs3)N=C2c2ccccc2)ccc1O	-6	0	8	-2	58*
O=c1oc2ccccc2cc1-c1csc(Cc2nc(-c3ccc(Br)cc3)cs2)n1	11	-3	-2	-6	9
CCOC(=O)c1ccc2[nH]cc(C(C)=O)c(=O)c2c1	13	-5	-6	-4	53*
COc1ccc(NC(=O)c2sc3cc(C(F)(F)F)cnc3c2-c2cccs2)cc1	-6	0	15	-2	15
CSc1nnc(CSc2cc(C)nc(N(C)C)n2)o1	-8	-1	x	x	x
O=C(Nc1ccc2nc(-c3cccnc3)[nH]c2c1)C1CCCCC1	12	-1	-12	1	1
Brc1ccc(C2=CC(c3cccs3)n3ncnc3N2)cc1 (stereo unspecified)	19	-1	10	-7	135*[fluorescence artefact?]
O=C(N/N=C/c1cccc(F)c1)c1c(O)c2c([nH]c1=O)CCCC2	2	-1	x	x	x
COc1cccc(C2=CC(c3ccc(N(C)C)cc3)n3ncnc3N2)c1 (stereo unspecified)	8	1	-8	-1	34
Cc1ccc(S(=O)(=O)CCSc2nc(C)cc(C(F)(F)F)c2C#N)cc1	4	-2	0	-4	64*
O=C1SC(c2ccccc2)=N/C1=C/c1ccco1	-18	-1	23	59*	5
CC1=C(C#N)CCC(=O)N1Cc1ccc(C)cc1	1	-3	19	-5	1
O=c1nc(/C=C/c2ccc(-c3ccc(F)cc3)o2)cc(C(F)(F)F)[nH]1	1	6	9	-1	116*[fluorescence artefact?]
COc1ccc(NC(=O)C(c2cc3c(cc2[N+](=O)[O-])OCO3)N(C)c2ccccc2)cc1 (stereo unspecified)	-6	-1	x	x	x
COc1ccc2c(C)cc(SCC(=O)N3CCOCC3)nc2c1	12	-2	8	-7	60*
COc1ccccc1-c1c(C#N)c(N)nc2c1CCc1ccccc1-2	12	5.7*	x	x	x
COC(=O)CN1C(=O)S/C(=C/c2ccc(N3CCCCC3)o2)C1=O	6	-2	33	-5	140*[fluorescence artefact?]
CCOC(=O)NC(=O)CSc1nc(C)cc(C(F)(F)F)c1C#N	3	-1	-11	-5	42*
CC(C)n1c(=N)c(C(=O)NCCc2ccccc2)cc2c(=O)n3ccccc3nc21	-22	18*	-68	94*	0
Cc1cccc2cc3c(N)c(C(=O)N4CCOCC4)sc3nc12	15	-1	0	-2	50*
O=C(NC(=S)N1CCCCC1)C12CC3CC(CC(C3)C1)C2	-4	-1	-5	-3	5
O=C(O)C1CCCN1C(=O)OCc1ccccc1 (stereo unspecified)	0	0	-15	-1	5
NC(=S)Nc1cccc2cc3ccccc3cc12	18	2	17	1	102*[fluorescence artefact?]
CCCCCCc1cc2cc(C(=O)NC)c(=N)oc2cc1O	-13	4	4	4	70*
CC(=O)c1nn(-c2cccc(Br)c2)cc1C(=O)c1ccc(Cl)cc1	-10	7.5*	x	x	x
SMILES	GALR2 blocker	GALR2 agonist	S1P2 antag	S1P2 ag	HIV Rev-RRE inh
COc1cccc(C2CN(c3ccc(F)cc3F)N=C2c2cccs2)c1OC (stereo unspecified)	-10	41*	-50	44*	8
Cn1cnnc1SCC(=O)NN(c1ccccc1)c1ccccc1	10	-1	x	x	x
O=c1[nH]c2cc(Br)cnc2nc1/C=C(\O)c1ccc(F)cc1	0	0	4	-2	60*
CC1CCN(S(=O)(=O)c2ccc3c(c2)c(=O)c(C(=O)NCc2ccccc2Cl)cn3C)CC1	0	-3	x	x	x
Cc1ccc(C2C(C(=O)c3ccco3)=C(O)C(=O)N2c2nnc(C)s2)cc1 (stereo unspecified)	7	-3	-10	-4	48*
CCCNC(=O)c1c(N)n(-c2cccc(OC)c2)c2nc3ccccc3nc12	-5	18*	-29	21*	15
CCN1C(=C2C(=O)c3ccccc3C2=O)C=Cc2ccccc21	-4	-1	-14	-5	13
c1ccc(Nc2ccc3c4c(cccc24)CC3)cc1	-1	-4	-40	-1	9
COc1ccc(N=Cc2c(O)[nH]c3ccccc23)cc1	10	-2	-3	-7	-1
CCOC(=O)c1c(NC(=O)C(F)(OC)C(F)(F)F)sc2c1CCN(C)C2 (stereo unspecified)	-7	2	6	2	56*
O=C1/C(=C/c2ccco2)CCc2ccccc21	-4	0	x	x	x
COC(=O)c1ccc(O)c(Sc2cc(C(=O)OC)ccc2O)c1	6	-3	-7	-8	2
CCOc1ccc(S(=O)(=O)N(CC(=O)N/N=C/c2ccc(-c3ccc([N+](=O)[O-])cc3)o2)c2ccccc2)cc1	3	-1	61*	-17	26
COC(=O)CCC/C=C1\SC[C@@H](NC(=O)c2ccccc2)C1NC(C)=O (stereo partly specified)	7	-3	x	x	x
Cc1ccc(N(CN2C(=O)c3ccccc3C2=O)C(=O)c2ccc([N+](=O)[O-])cc2[N+](=O)[O-])cc1	-4	-1	x	x	x
Cc1cc(C)[n+](-c2ccc(C(C)C)cc2)c2[nH]c(=O)[nH]c(=O)c12	2	-1	x	x	x
CCOC(=O)C1=C(O)/C(=C/c2cn(CC(=O)NCC3CCCO3)c3ccccc23)SC1=Nc1ccc(C)cc1 (stereo unspecified)	34*	1	3	-5	41*
Cc1ccc(NC(=O)CN(C)C(=O)COc2c(Cl)cc(Cl)c3ccc(C)nc23)cc1	2	-1	x	x	x
Nc1nnnn1/N=C/C(Br)=C/c1ccccc1	30*	-1	47*	-8	6
N#C/C(=C/c1ccc(N2CCOCC2)o1)c1ccc(Br)cc1	19	-1	20	-13	123*[fluorescence artefact?]
N#C/C(=C\c1ccc(N2CCOCC2)cc1)c1ccccc1	1	-1	x	x	x
N#CC(c1cccc(Cl)c1)c1ccc2c(C(F)(F)F)cc(C(F)(F)F)nc2n1 (stereo unspecified)	15	-2	88*	-5	-2
COc1ccc(-c2cc(=O)oc3c(C)c(O)c(CN(C)C)cc23)cc1	13	-1	19	-3	39*
CC(=O)NS(=O)(=O)c1ccc(NC(=O)CN2C(=O)C3C4C=CC(C4)C3C2=O)cc1 (stereo unspecified)	0	1	x	x	x
Cc1cc(SCC(=O)c2cccs2)n2nc(C)c(-c3ccc(Cl)cc3)c2n1	10	-1	x	x	x
Nc1ccc2c3c(cccc13)CC2	20	-1	10	-11	47*
Cc1ccccc1NC(NC(=O)c1cccs1)C(Cl)(Cl)Cl (stereo unspecified)	-2	-3	-4	-4	3
O=[N+]([O-])c1ccc(N/N=C/c2c[nH]c3ccccc23)c(S(=O)(=O)Nc2ccc(Cl)cc2)c1	2	-2	10	-5	65*[fluorescence artefact?]
O=c1[nH]c(Nc2ccccc2)cc2ccccc12	8	2	-14	-2	61*
